The results in this text go back to ChEMBL document CHEMBL1144887, “Indanylidenes. 1. Design and synthesis of (E)-2-(4,6-difluoro-1-indanylidene)acetamide, a potent, centrally acting muscle relaxant with antiinflammatory and analgesic activity” (J Med Chem, 2003).

Assay type in all cases: functional
Assay [1] relates to Mus musculus. The assay can be described thus: Effective dose required for muscle relaxation by oral administration in mouse using Straub-tail (ST) assay. A digest of the protocol:
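Mouse morphine-induced Straub tail assay, scoring inhibition of sacro-coccygeus dorsalis contraction. Dosed ip or po, generally at a minimum of three doses with N = 6 animals per dose group.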

Assay [2] concerns Mus musculus. Briefly: Percent effect profile muscle relaxation at 100 mg/kg by intraperitoneal administration in mouse using Straub-tail (ST) assay. The conditions noted are these: ip. A digest of the protocol: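 Mouse morphine-induced Straub tail assay, scoring inhibition of sacro-coccygeus dorsalis contraction. Single ip dose of 100 mg/kg; percent effect reported. Compounds above 50% inhibition were then tested orally.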

Assay [3] relates to Rattus norvegicus. Briefly: Antiinflammatory activity in cells by Carrageenan pleurisy assay by oral administration at 20 mg/kg. The procedure, abridged: (§1)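 Rat carrageenan pleurisy, 3 h. Single oral dose of 20 mg/kg, with separate read-outs for pleural cell counts and edema as percent inhibition. Each compound tested two or three times; average variation approximately 10%.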

The subject of assay [4] is Rattus norvegicus. The assay can be described thus: Antiinflammatory activity in edema by Carrageenan pleurisy assay by oral administration at 20 mg/kg. The procedure, abridged: as §1
For assay [5], the system named is Rattus norvegicus. Briefly: Percent inhibition for analgesic activity by trypsin-induced hyperalgesia assay at 20 mg/kg by oral administration in rats. The procedure, abridged: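 Rat trypsin-induced hyperalgesia (mild analgesia). Percent inhibition at a single oral dose of 20 mg/kg. Each compound tested two or three times; average variation approximately 5%.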

Structures are written as SMILES.

A word on the ED50: it is the dose at which the effect has come halfway, by size or by number of responders. High values mean a need for a large dose, low ones an effect at a small dose. What is called inhibition in vivo is the drop in the measured response relative to a control, in per cent. A low value points to a weak effect.

The molecule `NC(=O)/C=C1\CCc2ccc(Br)cc21` came in with an ED50 in the assay with Mus musculus [1] of 96 mg/kg. This molecule also came in with an inhibition in vivo at 100 mg/kg in the assay on Mus musculus [2] of 100%. Further, the inhibition in vivo at 20 mg/kg was found to be 38% in the assay on Rattus norvegicus [3] and 21% in the assay on Rattus norvegicus [4].
Consider `O=C(/C=C1\CCc2ccc(F)cc21)N1CCCC1`, for which the values for the inhibition in vivo at 20 mg/kg in the assay on Rattus norvegicus [5], in the assay on Rattus norvegicus [3] and in the assay with Rattus norvegicus [4] were 10%, 10% and 18%, respectively. Also, the inhibition in vivo at 100 mg/kg in the assay on Mus musculus [2] turned out to be 33%.
In the assay on Mus musculus [2], `CON(C)C(=O)/C=C1\CCc2ccc(F)cc21` yielded an inhibition in vivo at 100 mg/kg of 17%. Besides, the inhibition in vivo at 20 mg/kg in the assay on Rattus norvegicus [3] was 6%; with Rattus norvegicus [4], 14%.
In the same order, the values of `O=C(/C=C1\CCc2cc(F)c(F)cc21)NC1CC1` are 50%, 30% and 48%.
`O=C(/C=C1\CCc2ccc(Cl)cc21)NC1CC1` registered an inhibition in vivo at 100 mg/kg in the assay on Mus musculus [2] of 50%.
`CCCNC(=O)/C=C1\CCc2ccc(F)cc21`: the ED50 in the assay with Mus musculus [1] was more than 100 mg/kg. Moreover, the values for the inhibition in vivo at 20 mg/kg with Rattus norvegicus [5], in the assay with Rattus norvegicus [3] and in the assay on Rattus norvegicus [4] were 11%, 0% and 36%, respectively. Further, testing at 100 mg/kg in the assay on Mus musculus [2] gave an inhibition in vivo of 100%.
`CNC(=O)/C=C1\CCc2ccc(Br)cc21`: the inhibition in vivo at 20 mg/kg was determined as 4% with Rattus norvegicus [5], 44% in the assay on Rattus norvegicus [3] and 53% with Rattus norvegicus [4]. The molecule also returned an inhibition in vivo at 100 mg/kg in the assay with Mus musculus [2] of 0%.
For `O=C(/C=C1\CCc2ccc(F)cc21)NCCO` the same measures were 33%, 42%, 78% and 50%.
In the same order, the values of `O=C(/C=C1\CCc2ccc(F)cc21)N1CCC1` are 7%, 14%, 0% and 33%.
In the same order, the values of `NC(=O)/C=C1\CCc2c(Cl)cccc21` are 29%, 35%, 58% and 67%.
Molecule `CCNC(=O)/C=C1\CCc2c(F)cc(F)cc21` yielded an inhibition in vivo at 20 mg/kg with Rattus norvegicus [5] of 63%. The inhibition in vivo at 100 mg/kg in the assay on Mus musculus [2] came out at 67%.
For the molecule `O=C(/C=C1\CCc2cc(Cl)ccc21)NC1CC1`, 100 mg/kg produced 17% inhibition in vivo in the assay with Mus musculus [2]. In addition, the inhibition in vivo at 20 mg/kg worked out at 34% in the assay with Rattus norvegicus [3] and 29% with Rattus norvegicus [4].
In turn, `O=C(/C=C1\CCc2ccc(F)cc21)N1CCOCC1` showed an ED50 in the assay on Mus musculus [1] of 90 mg/kg. Moreover, in the assay on Mus musculus [2], the inhibition in vivo at 100 mg/kg was found to be 100%. The inhibition in vivo at 20 mg/kg in the assay on Rattus norvegicus [3] was 7%; in the assay on Rattus norvegicus [4], 31%.
In turn, `O=C(/C=C1\CCc2ccc(F)cc21)NCC1CC1` registered an inhibition in vivo at 100 mg/kg in the assay with Mus musculus [2] of 50%. Besides, the results for the inhibition in vivo at 20 mg/kg in the assay with Rattus norvegicus [3] and in the assay with Rattus norvegicus [4] were 0% and 21%, respectively.
Regarding `CNC(=O)/C=C1\CCc2cc(Cl)ccc21`, the values for the inhibition in vivo at 20 mg/kg in the assay on Rattus norvegicus [5], in the assay on Rattus norvegicus [3] and with Rattus norvegicus [4] were 25%, 40% and 44%, respectively. This molecule showed an inhibition in vivo at 100 mg/kg in the assay with Mus musculus [2] of 50%.
In the case of `O=C(/C=C1\CCc2ccc(Br)cc21)NC1CC1`, in the assay on Mus musculus [2], 100 mg/kg produced 33% inhibition in vivo. Moreover, the values for the inhibition in vivo at 20 mg/kg in the assay on Rattus norvegicus [3] and in the assay on Rattus norvegicus [4] were 29% and 4%, respectively.
With `COc1ccc2c(c1)CC/C2=C\C(N)=O`, the inhibition in vivo at 20 mg/kg was determined as 13% in the assay with Rattus norvegicus [5], 18% in the assay on Rattus norvegicus [3] and 25% with Rattus norvegicus [4]. The same molecule displayed an inhibition in vivo at 100 mg/kg in the assay on Mus musculus [2] of 17%.
In the same order, the values of `CNC(=O)/C=C1\CCc2ccc(Cl)cc21` are 17%, 0%, 25% and 16%.
